This is an account of results in ChEMBL document CHEMBL1130251, “Enzymatic properties of the unnatural beta-L-enantiomers of 2',3'-dideoxyadenosine and 2',3'-didehydro-2',3'-dideoxyadenosine” (J Med Chem, 1997).

One data set deals with T1, Adenosine deaminase (Bos taurus, UniProt P56658).
T1 sequence (P56658 whole entry): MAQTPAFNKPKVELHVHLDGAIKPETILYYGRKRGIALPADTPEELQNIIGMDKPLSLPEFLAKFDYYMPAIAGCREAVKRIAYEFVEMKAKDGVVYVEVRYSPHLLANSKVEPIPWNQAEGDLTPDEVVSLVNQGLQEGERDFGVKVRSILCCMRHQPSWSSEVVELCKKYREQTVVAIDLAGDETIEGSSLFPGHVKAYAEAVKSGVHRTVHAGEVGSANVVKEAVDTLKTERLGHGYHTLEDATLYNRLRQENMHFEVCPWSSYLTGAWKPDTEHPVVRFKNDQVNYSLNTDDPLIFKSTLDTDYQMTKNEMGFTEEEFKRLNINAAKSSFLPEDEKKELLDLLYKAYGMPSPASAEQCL
In words: inhibitory activity against Adenosine deaminase. In a few lines: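 Adenosine deaminase (calf intestinal mucosa, type VIII) at 37 °C in 50 mM phosphate pH 7.5. Substrate tests used 20–80 μM nucleoside and 0.01–1 unit enzyme, with HPLC product analysis. Inhibition was read by UV spectrometry with adenosine 20–100 μM. Ki was taken from Lineweaver–Burk plots assuming competitive inhibition.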

A short description of data set [1]: Half life of the compound. Type of data set: ADME. In a few lines: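 Deamination by calf intestinal mucosa adenosine deaminase (type VIII) at 37 °C in 50 mM phosphate buffer pH 7.5. Substrate 20–80 μM with 0.01–1 unit of enzyme depending on substrate. Conversion followed over time by HPLC on C-18 with a phosphate pH 6 / acetonitrile gradient, which also confirmed the deaminated nucleoside as sole product.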

SMILES strings stand for the structures. pKi: −log10 of the molar value.

As a reminder, the pKi is the negative decadic logarithm of the Ki, by convention in mol/L. For `Nc1ncnc2c1ncn2[C@H]1CC[C@@H](CO)O1`, the pKi on Adenosine deaminase was 3.92. The half-life is the time needed for the level to fall by half in the phase considered. A higher half-life goes with slow decline. With `Nc1ncnc2c1ncn2[C@H]1C=C[C@@H](CO)O1`, the half-life in data set [1] was 3.1 days.
